NR2E3 ag-1 = activates human photoreceptor nuclear receptor NR2E3; Q9Y5X4; GST-NR2E3/biotin-RetCOR TR-FRET, 1536-well; inhibition of corepressor binding, % at 4.78 µM; 320,000 tested, 0.12% active; AID 2300;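 active means percent inhibition above the cutoff of mean plus 3 SD of all tested compounds, set per screening campaign, cut at about 20% in these data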;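 further: 0% = DMSO wells and 100% = biotin wells as full block of FRET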
Target sequence (Q9Y5X4 whole entry, looked up): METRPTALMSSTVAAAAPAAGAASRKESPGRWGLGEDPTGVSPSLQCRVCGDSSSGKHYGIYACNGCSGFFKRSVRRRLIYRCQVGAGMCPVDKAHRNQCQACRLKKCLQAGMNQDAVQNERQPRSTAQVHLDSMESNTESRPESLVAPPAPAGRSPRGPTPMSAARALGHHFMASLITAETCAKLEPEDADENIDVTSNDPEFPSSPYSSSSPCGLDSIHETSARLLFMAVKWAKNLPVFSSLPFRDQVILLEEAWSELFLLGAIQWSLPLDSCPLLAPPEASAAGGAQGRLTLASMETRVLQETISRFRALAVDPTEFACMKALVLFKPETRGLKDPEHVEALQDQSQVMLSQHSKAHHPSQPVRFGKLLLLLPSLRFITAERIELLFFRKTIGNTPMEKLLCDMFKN
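Test system – NR2E3–RetCOR corepressor complex · Quantity – NR2E3 fusion 1.35 nM · Buffer or medium – Tris pH 7.5 · Incubation – Compound–protein incubation for 5 h at 4 °C · Technique – TR-FRET, Eu(K)-anti-GST donor, streptavidin-D2 acceptor, ex 340, em 617/671 nm · Evaluation – percent inhibition of 671/617 nm emission ratio versus biotin and DMSO controls · Plate – 1536-well format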
Rev-erbA mod = modulators of human Rev-erb alpha DNA binding; P20393; Rev-erbα–FITC-DNA binding, fluorescence polarization, 90 min; activity, % at 10 µM; 370,000 tested, 0.79% active; AID 1259318;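 active means activity above about 14%, limit read from the data; passing the limit was not always enough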;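 further: 0% = DMSO wells with 35 nM protein and 100% = DMSO wells with 750 nM protein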
NR2E3 ag-2 = activates human NR2E3 receptor. CHO-S Gal4-NCOR/VP16-NR2E3 two-hybrid, luciferase. inhibition of corepressor binding, % at 3.98 µM. 360,000 tested, 0.35% active. AID 602229;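 active means inhibition above the mean of all tested compounds plus 3 SD, cut at about 70% in these data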;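 further: 0% = DMSO with NR2E3 transfected cells and 100% = cells lacking NR2E3 construct; higher means lower luciferase signal from less NR2E3 corepressor binding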
MT1-MMP act inh = blocks activation of human MT1-MMP. P50281. HT1080 RFP-PRO-GFP cells, GFP/RFP ratio fluorescence, overnight; percent of plate control window, DMSO zero. GFP/RFP ratio change, % at 20 µM. 360,000 tested, 0.061% active. AID 651647;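 active means GFP/RFP ratio change of at least 30% with cell ATP level not reduced by more than half and red fluorescence within 50% of control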
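Compound: 20 µM single dose, 1% DMSO / System: HT1080 RFP-PRO-GFP cells / Controls: DMSO and RFP-L50D-GFP cell wells / Read-out basis: GFP/RFP fluorescence ratio / Schedule: overnight compound exposure at 37 °C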
PG9 Ab binder = PG9 antibody binding by small molecule | inhibition, % at 6.7 µM | 360,000 tested, 0.43% active | TR-FRET gp120-PG9 antibody binding; in the data active means inhibition above about 8.5%
SKN-1 block = inhibitors of C. elegans SKN-1; C. elegans VP596 Pgst-4::GFP/RFP ratio, acrylamide-induced, 24 h; inhibition, % at 21.8 µM; 360,000 tested, 0.49% active;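 active means interference check ratio from 0.5 to 1.5 plus GFP to RFP signal ratio inhibition reaching or exceeding a fixed threshold, cut at about 30% in these data, passing the limit was not always enough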
NR2E3 ag conf = NR2E3 agonism confirmed in two-hybrid assay. shares compounds with NR2E3 ag-2. CHO-S mammalian two-hybrid NR2E3-NCOR, luciferase luminescence. inhibition, % at 3.98 µM. 2,300 tested, 51% active;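 active means average inhibition above a cutoff equal to the mean inhibition of all tested compounds plus one SD, cut at about 70% in these data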;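 further: 0% = DMSO in NR2E3 cells and 100% = DMSO in cells lacking NR2E3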
VP16 counter = reduces GAL4-VP16 reporter signal in NR2E3 counterscreen. shares compounds with NR2E3 ag-2. CHO-S GAL4-VP16 luciferase reporter, luminescence. inhibition, % at 3.98 µM. 2,300 tested, 29% active. AID 624379;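 active means mean inhibition above a cutoff equal to the average over all tested compounds plus one standard deviation, cut at about 70% in these data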;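 further: luciferase from a UAS reporter driven by GAL4-VP16 transactivation; 0% = DMSO with VP16-transfected cells and 100% = DMSO with cells lacking VP16; higher means less reporter light so more repression of VP16 activity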
Active calls of the source: *; nt = no result given. Compounds with a hit are over-represented: about 1.9% of the library has one in this group of screens.

SMILES | NR2E3 ag-1 | Rev-erbA mod | NR2E3 ag-2 | MT1-MMP act inh | PG9 Ab binder | SKN-1 block | NR2E3 ag conf | VP16 counter
CCN1CCN(CCNC(=O)c2ccc(/C=C3\Sc4ccccc4N(Cc4ccccc4F)C3=O)cc2)CC1 | 1 | -3 | 48 | 1 | 0 | 7 | -11 | 35
CC(C)(C)OC(=O)/C=C/[C@@H](CCCCl)Sc1ccc(C(C)(C)C)cc1 | nt | 1 | nt | nt | nt | nt | nt | nt
Cc1c(COC(=O)NC(C)C)c(COC(=O)NC(C)C)c2n1CS(=O)(=O)C2 | nt | -1 | nt | nt | 3 | nt | nt | nt
COC(=O)[C@]1(C#N)CC(=O)N(CC(C)C)[C@@H]1c1ccccc1 | nt | -3 | nt | nt | nt | nt | nt | nt
CCOC(=O)c1cc([N+](=O)[O-])cc([N+](=O)[O-])c1Sc1ncnc2nc[nH]c12 | nt | -6 | -10 | 28 | -1 | -7 | nt | nt
O=C(Nc1ccc(-n2ccc(C(F)(F)F)n2)cc1)Nc1cccc(Cl)c1 | -1 | 4 | 82* | -6 | 0 | 11 | 99* | 75*
C1CCC(NC2=NCCO2)CC1 | nt | 2 | -23 | -4 | -1 | -4 | nt | nt
Cc1ccc(N2CCOCC2)c2c1C(=O)c1ccccc1C2=O | -5 | 8 | 13 | 8 | -9 | 3 | nt | nt
CCOC(=O)c1c(C)nc2sc3c(=O)n(-c4ccc(OC)cc4)nnc3c2c1-c1ccc(OC)cc1 | -2 | 1 | -70 | -4 | 2 | 0 | nt | nt
Oc1ccccc1N=Cc1ccc[nH]1 | -2 | -6 | 58 | -1 | -2 | -19 | 7 | 15
CC12CCC3c4ccc(O)cc4CCC3C1C[C@H](O)[C@@H]2O (stereo not given in full) | nt | -3 | nt | nt | nt | nt | nt | nt
CC(NS(=O)(=O)OCC(Cl)(Cl)Cl)c1ccc(C(C)(C)C)cc1 (stereo not given) | 1 | 4 | 59 | -1 | -2 | 14 | -2 | 25
CCCCCCc1cc2cc(-c3nnc(-c4ccccc4OC)o3)c(=O)oc2cc1O | -3 | -6 | -2 | -498 | 2 | 33 | nt | nt
Cc1ccc(Nc2c(-c3ccccn3)nc3cc(C)ccn23)cc1 | 2 | 4 | 68 | -8 | -4 | -9 | 99* | 87*
CCCCN(CCCC)c1ccc(C(=O)c2ccccc2C(=O)O)c(O)c1 | -1 | -2 | 50 | 2 | -1 | 9 | 9 | 33
C[C@@H]1ON(C)[C@H]2C[C@H]3c4[nH]c5c(-c6cccc(F)c6)cccc5c4CCN3C(=O)[C@@H]12 | nt | -3 | nt | nt | 0 | nt | nt | nt
CC(=O)c1cccc(NS(=O)(=O)c2ccc(NC(=O)N3CCCCC3)cc2)c1 | -1 | -1 | 68 | 7 | 1 | 7 | 29 | 33
CN(C)c1cc(NC(=O)CNC(C)(C)C)c(O)c2c1C[C@H]1C[C@H]3[C@H](N(C)C)C(=O)C(C(N)=O)=C(O)[C@@]3(O)C(=O)C1=C2O | nt | -36 | nt | nt | nt | nt | nt | nt
Cc1oc2c(cc(NS(=O)(=O)c3ccc(C(C)C)cc3)c3ccccc32)c1C(=O)O | 2 | -4 | -2 | -14 | -3 | 4 | nt | nt
Nc1cc(S(=O)(=O)Nc2ccc(Cl)cc2)ccc1N1CCOCC1 | -1 | -2 | 55 | -3 | 3 | -1 | 85* | 64
O=C(Nc1ccccc1C(=O)NCC1CC1)c1cccs1 | nt | 2 | nt | nt | 2 | nt | nt | nt
COc1ccccc1Sc1nc(-c2ccccn2)ncc1OC | -4 | 3 | 78* | 1 | -2 | 10 | 45 | -1
CSC(=S)NN=C(C)c1cccc(C)n1 | nt | 4 | 66 | 8 | -2 | -7 | 38 | 32
CCC1=C(Nc2ccccc2)COC1=O | nt | -1 | 5 | -3 | 0 | -2 | nt | nt
CSc1nc(C)cc(C)c1C#N | 0 | -2 | -8 | 2 | -2 | 12 | nt | nt
